As usually defined, the pKd is the Kd on a negative log10 scale, so that one unit is a factor of ten.

Assay [1] addresses T1, B-cell lymphoma 6 protein (Homo sapiens, UniProt P41182). In words: Binding affinity to recombinant RED-NHS labeled BCL6 BTB domain (unknown origin) expressed in Escherichia coli BL21 (DE3) after 10 mins by microscale thermophoresis method. (In general: In MST a laser heats a spot of the sample, and binding alters the fluorescence response.)
Assay [2] deals with T1, B-cell lymphoma 6 protein. In words: Binding affinity to captured wild-type human biotinylated Avi-tagged BCL6 BTB domain (5 to 129 amino acid residues) expressed in Escherichia coli BL21 (DE3) by SPR analysis. On the technique in general: SPR reads the build-up and loss of mass on a sensor chip optically.
Assay [3] relates to B-cell lymphoma 6 protein (Homo sapiens), P41182 [C8Q,C67R,C84N]. In words: Binding affinity to human biotinylated His/Avi/SUMO/FLAG-tagged BCL6 BTB domain (5 to 129 amino acid residues) C8Q/C67R/C84N triple mutant expressed in Escherichia coli BL21 (DE3) by STD-NMR spectroscopy. The gist of the method: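 STD-NMR was run on a sample of 400 μM ligand with 20 μM BCL6 BTB at 15 °C, using 32 scans. On- and off-resonance saturation was at 0.4 and 30 ppm, with 2.0 s total saturation. Binding was read as signal decrease on on-resonance irradiation.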

Assay [4] has the same test system. In words: Inhibition of BCoR peptide binding to human biotinylated His/Avi/SUMO/FLAG-tagged BCL6 BTB domain (5 to 129 amino acid residues) C8Q/C67R/C84N triple mutant expressed in Escherichia coli BL21 (DE3) by SPR competition assay.
The target of assay [5] is T1, B-cell lymphoma 6 protein. As to the kind of experiment: Binding affinity to 6His-tagged human BCL6 BTB domain (7 to 128 amino acid residues) expressed in Escherichia coli Rosetta (DE3) after 1 min by fluorescence polarization assay. On the technique in general: Fluorescence polarisation rises when a labelled molecule tumbles more slowly, as on binding a larger partner.

Assay [6] deals with T2, B-cell lymphoma 6 protein (Homo sapiens, UniProt P41182, C67R/C84N/C8Q). As to the kind of experiment: Binding affinity to captured human biotinylated Avi-tagged BCL6 BTB domain (5 to 129 amino acid residues) C8Q/C67R/C84N triple mutant expressed in Escherichia coli BL21 (DE3) by SPR analysis. Put shortly:
(§1)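 Biacore 4000 SPR. Biotinylated BTB (mutant or wild-type) was captured, and wild-type was also amine-coupled on a separate spot, with NeutrAvidin detected as a reference spot. Responses were referenced between spots. Fragments were run from a top concentration of 1 mM in 2-fold dilutions. KD came from equilibrium response plotted against concentration, with BCoR peptide (100 μM) as the positive control.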

The target of assay [7] is T1, B-cell lymphoma 6 protein. In words: Binding affinity to coupled wild-type human biotinylated Avi-tagged BCL6 BTB domain (5 to 129 amino acid residues) expressed in Escherichia coli BL21 (DE3) by SPR analysis. Put shortly:
as §1

Assay [8] addresses T1, B-cell lymphoma 6 protein. As to the kind of experiment: Binding affinity to wild-type human biotinylated Avi-tagged BCL6 BTB domain (5 to 129 amino acid residues) expressed in Escherichia coli BL21 (DE3) using 3 % DMSO by SPR analysis. Put shortly:
(§2)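 SPR (Biacore 4000) binding of BCoR peptide to immobilized wild-type or Cys-mutant BTB in running buffer containing 1%, 3% or 5% DMSO. Peptide ran from a top concentration of 100 μM in 2-fold dilutions. KD and Rmax were fitted from equilibrium response against peptide concentration.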

For assay [9], the target named is T1, B-cell lymphoma 6 protein. In words: Binding affinity to wild-type human biotinylated Avi-tagged BCL6 BTB domain (5 to 129 amino acid residues) expressed in Escherichia coli BL21 (DE3) using 1 % DMSO by SPR analysis. The gist of the method:
as §2

In assay [10] the target is T1, B-cell lymphoma 6 protein. In words: Binding affinity to wild-type human biotinylated Avi-tagged BCL6 BTB domain (5 to 129 amino acid residues) expressed in Escherichia coli BL21 (DE3) using 5 % DMSO by SPR analysis. The gist of the method:
as §2

Assay [11] has as its target T2, B-cell lymphoma 6 protein. In words: (§3) Binding affinity to human biotinylated Avi-tagged BCL6 BTB domain C8Q/C67R/C84N triple mutant expressed in Escherichia coli BL21 (DE3) using 5 % DMSO by SPR analysis. The gist of the method:
as §2

The subject of assay [12] is B-cell lymphoma 6 protein (Homo sapiens), P41182 [C8Q,C67R,C84N]. The description is as §3. The gist of the method:
as §2

Assay [13] has as its target T2, B-cell lymphoma 6 protein. As to the kind of experiment: (§4) Binding affinity to human biotinylated Avi-tagged BCL6 BTB domain C8Q/C67R/C84N triple mutant expressed in Escherichia coli BL21 (DE3) using 3 % DMSO by SPR analysis. The gist of the method:
as §2

Assay [14] concerns B-cell lymphoma 6 protein (Homo sapiens), P41182 [C8Q,C67R,C84N]. The description is as §4. The gist of the method: as §2
Assay [15] concerns the target T2, B-cell lymphoma 6 protein. In words: (§5) Binding affinity to human biotinylated Avi-tagged BCL6 BTB domain C8Q/C67R/C84N triple mutant expressed in Escherichia coli BL21 (DE3) using 1 % DMSO by SPR analysis. The gist of the method:
as §2

Assay [16] has as its system B-cell lymphoma 6 protein (Homo sapiens), P41182 [C8Q,C67R,C84N]. The description is as §5. Put shortly:
as §2

pKd: −log10 of the molar value. The source made the active and inactive calls. No cut-off for these calls is given here.

Regarding `O=C(O)CC(C(=O)O)N1C(=O)/C(=C2/C(=O)Nc3ccc(Br)cc32)SC1=S` (stereo not drawn), in assay [1], the pKd was 3.89.

Consider `Nc1nccc(Nc2ccccc2)n1`, for which the pKd in assay [2] was 2.52.

For the molecule `O=C1Cc2cc(Nc3ncncc3Cl)ccc2N1`, the pKd in assay [2] is 5.03.

In assay [2], `Nc1ncc(F)c(Nc2ccccc2)n1` gave a pKd of 3.74.

For the molecule `Nc1ncnc(Nc2ccccc2)n1`, in assay [3], the result was Active. The inhibition result in assay [4] is “Active”.

`CO[C@H]1/C=C/O[C@@]2(C)Oc3c(C)c(O)c4c(O)c(cc(O)c4c3C2=O)NC(=O)/C(C)=C\C=C\[C@H](C)[C@H](O)[C@@H](C)[C@@H](O)[C@@H](C)[C@H](OC(C)=O)[C@@H]1C` [RIFAMYCIN] had a pKd in assay [5] of 3.00.

Consider Ac-RSEIISTAPSSWVVPPK-OH, for which the pKd in [6] was 4.40; in assay [7], 4.85; in [2], 4.77; in assay [8] it was 5.03; in assay [9] it was 5.12; in assay [10] it was 4.92. Also, the negative-log Kd (pKd) in assay [11] was 4.60; in [13], 4.68; in assay [15], 4.77. Further, the Activity entry in assay [2] was “Dose-dependent effect”. The Rmax in assay [8] is 242 RU; in assay [9] it was 245 RU; in assay [10], 243 RU; in [12] it was 304 RU; in assay [14], 302 RU; in [16], 311 RU.
